From ChEMBL document CHEMBL3091351, “The 3,7-diazabicyclo[3.3.1]nonane scaffold for subtype selective nicotinic acetylcholine receptor (nAChR) ligands. Part 1: the influence of different hydrogen bond acceptor systems on alkyl and (hetero)aryl substituents” (Bioorg Med Chem, 2013)
Activity calls are given as the source filed them. The calls are words filed in the database; no cut-off is given here.

Legend:
[1] = Binding affinity to (alpha1)2beta1gammadelta nAChR (unknown origin); design: species or system Homo sapiens
[2] = Binding affinity to pig adrenal alpha3beta4 nAChR by radioligand displacement assay; design: species or system Sus scrofa
[3] = target: T1, Neuronal acetylcholine receptor subunit alpha-7 (Rattus norvegicus, UniProt Q05941); assay: Displacement of [3H]methyllycaconitine from rat forebrain alpha7 nAChR
T1 sequence (Q05941 whole entry): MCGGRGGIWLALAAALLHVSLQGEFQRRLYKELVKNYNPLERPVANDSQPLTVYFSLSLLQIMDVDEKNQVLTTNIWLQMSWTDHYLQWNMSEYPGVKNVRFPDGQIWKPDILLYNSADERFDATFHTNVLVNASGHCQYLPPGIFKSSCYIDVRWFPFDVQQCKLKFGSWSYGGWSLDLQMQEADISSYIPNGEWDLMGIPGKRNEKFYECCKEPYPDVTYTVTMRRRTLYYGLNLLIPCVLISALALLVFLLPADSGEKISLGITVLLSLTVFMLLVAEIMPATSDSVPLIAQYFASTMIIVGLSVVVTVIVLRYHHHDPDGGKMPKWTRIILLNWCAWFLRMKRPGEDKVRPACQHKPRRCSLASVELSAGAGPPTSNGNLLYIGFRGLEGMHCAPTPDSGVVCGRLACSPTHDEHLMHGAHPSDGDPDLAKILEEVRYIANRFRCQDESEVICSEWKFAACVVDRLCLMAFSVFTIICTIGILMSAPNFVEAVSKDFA
In short: (§1)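 Competition binding on rat forebrain P2 membranes (60–70 µg protein) with [3H]MLA across 6–9 test concentrations. Incubation 120 min at 22 °C; 1 µM MLA defined non-specific binding. Samples filtered on PEI-presoaked glass fibre, scintillation-counted; duplicate to quadruplicate, 2–10 independent experiments.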

[4] = Binding affinity to (alpha1)2beta1gammadelta nAChR in Torpedo californica electroplax by radioligand displacement assay; design: species or system Tetronarce californica
In short: (§2)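 Torpedo californica electroplax membranes (60–70 µg) incubated with (±)-[3H]epibatidine and 6–9 test concentrations in HSS buffer, 90 min at 22 °C. 300 µM (−)-nicotine defined non-specific binding. PEI-presoaked glass fibre filtration, scintillation counting; duplicate to quadruplicate, 2–10 independent experiments.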

[5] = target: T2, Neuronal acetylcholine receptor; alpha4/beta2 (Rattus norvegicus, UniProt P09483+P12390); assay: Displacement of [3H]epibatidine from alpha4beta2 nAChR in Sprague-Dawley rat forebrain P2 fraction after 90 mins by liquid scintillation counting analysis
T2 sequence (P09483 whole entry): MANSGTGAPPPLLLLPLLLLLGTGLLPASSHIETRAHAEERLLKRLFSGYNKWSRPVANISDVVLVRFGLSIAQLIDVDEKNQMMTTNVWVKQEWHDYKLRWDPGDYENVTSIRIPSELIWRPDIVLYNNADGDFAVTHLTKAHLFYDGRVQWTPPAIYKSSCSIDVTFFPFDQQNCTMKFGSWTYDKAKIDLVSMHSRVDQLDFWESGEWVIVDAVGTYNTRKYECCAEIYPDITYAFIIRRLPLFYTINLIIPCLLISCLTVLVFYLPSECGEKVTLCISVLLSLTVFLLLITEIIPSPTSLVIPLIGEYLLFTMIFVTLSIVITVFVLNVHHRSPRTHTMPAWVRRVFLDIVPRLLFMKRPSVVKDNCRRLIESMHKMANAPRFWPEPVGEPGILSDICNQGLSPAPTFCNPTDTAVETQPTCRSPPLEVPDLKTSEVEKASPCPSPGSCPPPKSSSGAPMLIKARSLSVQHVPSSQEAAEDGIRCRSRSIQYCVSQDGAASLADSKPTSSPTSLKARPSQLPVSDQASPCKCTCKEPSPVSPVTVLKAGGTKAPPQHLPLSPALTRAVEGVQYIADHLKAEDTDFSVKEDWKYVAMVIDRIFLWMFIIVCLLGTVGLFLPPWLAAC
T2 sequence (P12390 whole entry): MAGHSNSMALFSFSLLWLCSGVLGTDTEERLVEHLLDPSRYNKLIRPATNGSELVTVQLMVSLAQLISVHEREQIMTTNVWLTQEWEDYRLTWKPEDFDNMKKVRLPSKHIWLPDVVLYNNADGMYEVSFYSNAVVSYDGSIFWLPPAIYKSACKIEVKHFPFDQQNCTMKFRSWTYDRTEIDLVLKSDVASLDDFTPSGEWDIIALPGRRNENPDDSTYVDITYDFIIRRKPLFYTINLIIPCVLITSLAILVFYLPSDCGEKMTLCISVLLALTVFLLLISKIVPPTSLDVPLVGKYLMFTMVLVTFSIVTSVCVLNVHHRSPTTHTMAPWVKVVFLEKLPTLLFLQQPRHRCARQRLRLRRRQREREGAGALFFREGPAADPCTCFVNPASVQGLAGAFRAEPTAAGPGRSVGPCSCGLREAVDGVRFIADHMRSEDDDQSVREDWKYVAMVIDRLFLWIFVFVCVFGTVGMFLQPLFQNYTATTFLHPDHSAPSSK
In short: (§3)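 Rat forebrain P2 membranes (60 µg protein) in HSS buffer with 0.5 nM (±)-[3H]epibatidine and 6–9 test concentrations. Incubated 90 min at 22 °C; non-specific binding defined with 300 µM (−)-nicotine. Filtered through PEI-presoaked glass fibre filters and counted by liquid scintillation. Run in duplicate to quadruplicate, with 2–10 independent experiments.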

[6] = target: T3, Nicotinic acetylcholine receptor alpha1/beta1/epsilon/delta (Mus musculus) (UniProt P04756+P09690+P02716+P20782); assay: Antagonist activity at mouse alpha1beta1epsilondelta nAChR expressed in Xenopus laevis oocytes assessed as inhibition of acetylcholine-induced effect at 10 uM incubated for 8 secs followed by compound washout for 241 secs by Two-electrode voltage clamp assay; format: cell-based
In short: (§4)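 Oocytes clamped at −60 mV, perfused with Ringer's plus 1 µM atropine, pH 7.2. After two control ACh applications, the compound was co-applied with control ACh (60 µM for α7, 30 µM for α1β1εδ), followed by one further ACh control to gauge rundown. α7 used 2 ml/min perfusion; muscle subtype used 4 ml/min.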

[7] = target: Neuronal acetylcholine receptor subunit alpha-7 (Homo sapiens) (UniProt P36544); assay: Antagonist activity at human alpha7 nAChR expressed in Xenopus laevis oocytes assessed as inhibition of acetylcholine-induced effect at 10 uM incubated for 12 secs followed by compound washout for 181 secs by Two-electrode voltage clamp assay; format: cell-based; in short: as §4
Neuronal acetylcholine receptor subunit alpha-7 (Homo sapiens), sequence (P36544 whole entry, the tested form may be a part): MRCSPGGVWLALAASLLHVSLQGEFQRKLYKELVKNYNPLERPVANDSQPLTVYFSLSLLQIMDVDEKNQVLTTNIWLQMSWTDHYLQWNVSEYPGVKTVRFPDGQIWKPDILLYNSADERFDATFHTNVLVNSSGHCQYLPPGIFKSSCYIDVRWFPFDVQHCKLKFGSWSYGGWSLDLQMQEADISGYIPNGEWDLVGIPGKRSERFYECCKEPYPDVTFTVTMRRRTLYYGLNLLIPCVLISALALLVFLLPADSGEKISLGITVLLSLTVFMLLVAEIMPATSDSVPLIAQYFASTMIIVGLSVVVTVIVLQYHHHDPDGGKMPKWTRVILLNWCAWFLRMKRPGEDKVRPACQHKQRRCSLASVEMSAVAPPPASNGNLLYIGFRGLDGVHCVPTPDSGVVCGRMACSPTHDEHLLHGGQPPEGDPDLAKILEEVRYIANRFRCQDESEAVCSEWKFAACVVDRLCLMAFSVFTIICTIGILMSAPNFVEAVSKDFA

[8] = target: T4, Neuronal acetylcholine receptor; alpha3/beta4 (Homo sapiens) (UniProt P30926+P32297); assay: Agonist activity at human alpha3beta4 nAChR expressed in Xenopus laevis oocytes at 10 uM incubated for 8 secs followed by compound washout for 241 secs by Two-electrode voltage clamp assay; format: cell-based
In short: (§5)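 Stage V oocytes, defolliculated with collagenase, injected with 5–20 ng subunit cRNA and recorded 1–7 days later. Two-electrode clamp at −60 mV in Ringer's with 1 µM atropine, pH 7.2. Perfusion 2 ml/min for α7, 4 ml/min for the others. Test applications were bracketed by ACh controls (30 µM α1β1εδ, 60 µM α7, 100 µM α3β4, 30 µM α4β2).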

[9] = target: T2, Neuronal acetylcholine receptor; alpha4/beta2; assay: Displacement of [3H]nicotine from alpha4beta2 nAChR in Sprague-Dawley rat brain membrane fraction after 2 to 3 hrs by liquid scintillation counting analysis; format: cell membranes
[10] = Displacement of [3H]epibatidine from alpha3beta4 nAChR in calf adrenal membranes fraction after 90 mins by liquid scintillation counting analysis; format: cell membranes, Bos taurus
In short: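 Calf adrenal membranes (60–70 µg) in HSS buffer with 0.5 nM (±)-[3H]epibatidine, 6–9 test concentrations, 90 min at 22 °C. Non-specific binding with 300 µM (−)-nicotine. PEI-presoaked glass fibre filtration, liquid scintillation read-out; duplicate to quadruplicate, 2–10 independent experiments.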

[11] = target: T5, Neuronal acetylcholine receptor; alpha4/beta2 (Homo sapiens, UniProt P17787+P43681); assay: Displacement of [3H]nicotine from alpha4beta2 nAChR expressed in human SH-EP1 clonal cell membranes after 2 to 3 hrs by liquid scintillation counting analysis
T5 sequence (P17787 whole entry): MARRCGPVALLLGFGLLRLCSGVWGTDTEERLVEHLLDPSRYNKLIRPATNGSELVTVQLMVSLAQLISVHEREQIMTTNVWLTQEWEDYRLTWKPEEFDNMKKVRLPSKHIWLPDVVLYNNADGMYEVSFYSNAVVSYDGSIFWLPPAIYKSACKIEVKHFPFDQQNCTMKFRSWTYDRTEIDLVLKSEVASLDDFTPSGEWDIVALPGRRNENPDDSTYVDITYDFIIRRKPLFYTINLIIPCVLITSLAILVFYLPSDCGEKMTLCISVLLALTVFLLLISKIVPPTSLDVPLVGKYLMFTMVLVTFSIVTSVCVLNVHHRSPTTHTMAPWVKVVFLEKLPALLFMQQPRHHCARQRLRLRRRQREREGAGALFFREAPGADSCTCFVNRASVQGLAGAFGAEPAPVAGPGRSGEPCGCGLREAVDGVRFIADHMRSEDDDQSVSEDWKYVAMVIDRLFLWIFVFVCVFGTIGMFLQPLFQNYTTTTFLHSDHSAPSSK
T5 sequence (P43681 whole entry): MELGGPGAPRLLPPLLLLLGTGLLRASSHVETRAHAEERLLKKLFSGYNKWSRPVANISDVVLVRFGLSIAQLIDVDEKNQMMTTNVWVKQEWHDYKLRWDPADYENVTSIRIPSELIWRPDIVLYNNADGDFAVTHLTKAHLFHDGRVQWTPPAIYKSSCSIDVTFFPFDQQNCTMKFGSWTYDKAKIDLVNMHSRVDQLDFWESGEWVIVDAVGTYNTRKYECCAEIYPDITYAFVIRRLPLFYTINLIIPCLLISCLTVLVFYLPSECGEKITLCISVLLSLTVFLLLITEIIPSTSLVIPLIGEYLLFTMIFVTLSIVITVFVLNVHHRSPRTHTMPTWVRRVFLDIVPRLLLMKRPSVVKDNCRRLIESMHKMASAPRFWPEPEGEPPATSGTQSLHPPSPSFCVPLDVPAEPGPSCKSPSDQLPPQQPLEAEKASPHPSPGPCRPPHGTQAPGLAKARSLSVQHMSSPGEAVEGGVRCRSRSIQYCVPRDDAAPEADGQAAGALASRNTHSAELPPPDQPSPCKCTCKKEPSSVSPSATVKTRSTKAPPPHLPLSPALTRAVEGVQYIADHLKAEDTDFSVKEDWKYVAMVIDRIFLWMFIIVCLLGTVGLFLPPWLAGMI

[12] = target: T1, Neuronal acetylcholine receptor subunit alpha-7; assay: Displacement of [3H]methyllycaconitine from alpha7 nAChR in Sprague-Dawley rat brain membrane fraction after 2 hrs by liquid scintillation counting analysis; format: cell membranes; in short: as §1
[13] = target: T1, Neuronal acetylcholine receptor subunit alpha-7; assay: Displacement of [3H]methyllycaconitine from alpha7 nAChR in Sprague-Dawley rat forebrain P2 fraction after 90 mins by liquid scintillation counting analysis
[14] = target: T4, Neuronal acetylcholine receptor; alpha3/beta4 (Homo sapiens); assay: Partial agonist activity at human alpha3beta4 nAChR expressed in Xenopus laevis oocytes at 10 uM incubated for 8 secs followed by compound washout for 241 secs by Two-electrode voltage clamp assay; format: cell-based
In short: (§6)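 Oocytes injected with 50 nl of 5–20 ng subunit cRNA and recorded 1–7 days later. Two-electrode voltage clamp at −60 mV, with perfusion at 4 ml/min in Ringer's solution (pH 7.2, 1 µM atropine). Two initial ACh control applications, then a compound application, then a follow-up ACh control. Applications lasted 8 s with a 241 s washout. Control ACh was 100 µM for α3β4 and 30 µM for α4β2.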

[15] = target: T5, Neuronal acetylcholine receptor; alpha4/beta2; assay: Partial agonist activity at human alpha4beta2 nAChR expressed in Xenopus laevis oocytes at 10 uM incubated for 8 secs followed by compound washout for 241 secs by Two-electrode voltage clamp assay; format: cell-based; in short: as §6
[16] = target: T4, Neuronal acetylcholine receptor; alpha3/beta4 (Homo sapiens); assay: Antagonist activity at human alpha3beta4 nAChR expressed in Xenopus laevis oocytes assessed as inhibition of acetylcholine-induced effect at 10 uM incubated for 8 secs followed by compound washout for 241 secs by Two-electrode voltage clamp assay; format: cell-based
In short: (§7)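 Oocytes injected with 50 nl of 5–20 ng subunit cRNA and recorded 1–7 days later. Two-electrode voltage clamp at −60 mV, with perfusion at 4 ml/min in Ringer's solution (pH 7.2, 1 µM atropine). Each recording ran two ACh controls, then compound co-applied with ACh, then a follow-up ACh control. Applications lasted 8 s with a 241 s washout. Control ACh was 100 µM for α3β4 and 30 µM for α4β2.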

[17] = target: T5, Neuronal acetylcholine receptor; alpha4/beta2; assay: Antagonist activity at human alpha4beta2 nAChR expressed in Xenopus laevis oocytes assessed as inhibition of acetylcholine-induced effect at 10 uM incubated for 8 secs followed by compound washout for 241 secs by Two-electrode voltage clamp assay; format: cell-based; in short: as §7
[18] = target: Neuronal acetylcholine receptor subunit alpha-7 (Homo sapiens) (UniProt P36544); assay: Partial agonist activity at human alpha7 nAChR expressed in Xenopus laevis oocytes at 10 uM incubated for 12 secs followed by compound washout for 181 secs by Two-electrode voltage clamp assay; format: cell-based
In short: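 α7-expressing oocytes injected with 50 nl of 5–20 ng cRNA and recorded 1–7 days later. Clamped at −60 mV and perfused at 2 ml/min with Ringer's solution (pH 7.2, 1 µM atropine). Two 60 µM ACh control applications, then a compound application, then a follow-up ACh control. Applications lasted 12 s with a 181 s washout.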

[19] = target: T2, Neuronal acetylcholine receptor; alpha4/beta2; assay: Displacement of [3H]-epibatidine from rat forebrain alpha4beta2 nAChR; in short: as §3
[20] = target: Neuronal acetylcholine receptor subunit alpha-7 (Homo sapiens) (UniProt P36544); assay: Agonist activity at human alpha7 nAChR expressed in Xenopus laevis oocytes at 10 uM incubated for 12 secs followed by compound washout for 181 secs by Two-electrode voltage clamp assay; format: cell-based; in short: as §5
[21] = target: T3, Nicotinic acetylcholine receptor alpha1/beta1/epsilon/delta (Mus musculus); assay: Agonist activity at mouse alpha1beta1epsilondelta nAChR expressed in Xenopus laevis oocytes at 10 uM incubated for 8 secs followed by compound washout for 241 secs by Two-electrode voltage clamp assay; format: cell-based; in short: as §5
[22] = target: T3, Nicotinic acetylcholine receptor alpha1/beta1/epsilon/delta (Mus musculus); assay: Agonist activity at mouse alpha1beta1epsilondelta nAChR expressed in Xenopus laevis oocytes at 1 uM incubated for 8 secs followed by compound washout for 241 secs by Two-electrode voltage clamp assay; format: cell-based; in short: as §5
[23] = target: Neuronal acetylcholine receptor subunit alpha-7 (Homo sapiens) (UniProt P36544); assay: Agonist activity at human alpha7 nAChR expressed in Xenopus laevis oocytes at 1 uM incubated for 12 secs followed by compound washout for 181 secs by Two-electrode voltage clamp assay; format: cell-based; in short: as §5
[24] = Displacement of [3H]epibatidine from (alpha1)2beta1gammadelta nAChR in Torpedo californica electroplax after 90 mins by liquid scintillation counting analysis; design: species or system Tetronarce californica; in short: as §2
[25] = target: T5, Neuronal acetylcholine receptor; alpha4/beta2; assay: Agonist activity at human alpha4beta2 nAChR expressed in Xenopus laevis oocytes at 1 uM incubated for 8 secs followed by compound washout for 241 secs by Two-electrode voltage clamp assay; format: cell-based; in short: as §5
[26] = target: T4, Neuronal acetylcholine receptor; alpha3/beta4 (Homo sapiens); assay: Agonist activity at human alpha3beta4 nAChR expressed in Xenopus laevis oocytes at 1 uM incubated for 8 secs followed by compound washout for 241 secs by Two-electrode voltage clamp assay; format: cell-based; in short: as §5
[27] = target: T5, Neuronal acetylcholine receptor; alpha4/beta2; assay: Agonist activity at human alpha4beta2 nAChR expressed in Xenopus laevis oocytes at 10 uM incubated for 8 secs followed by compound washout for 241 secs by Two-electrode voltage clamp assay; format: cell-based; in short: as §5

| Structure (SMILES) | Ki [5] [nM] | Activity [8] | Ki [9] [nM] | Ki [10] [nM] | Ki [11] [nM] | Ki [12] [nM] | Ki [13] [nM] | Activity [20] | Ki [24] [nM] | other results |
| --- | --- | --- | --- | --- | --- | --- | --- | --- | --- | --- |
| CN1C[C@@H]2C[C@H](C1)C1CCCC(=O)N1C2 (stereo partly drawn) |  |  |  |  |  |  |  |  |  | Ki [1]: > 50000 nM |
| O=c1cccc2n1C[C@@H]1CNC[C@H]2C1 [CYTISINICLINE] |  |  |  |  |  |  |  |  |  | Ki [2]: 19 nM; Ki [3]: 250 nM; Ki [4]: 1300 nM |
| O=C(CC1CCCC1)N1C[C@@H]2CNC[C@@H](C2)C1 | 43.5 | inactive |  |  |  |  |  |  |  | Activity [6]: Active; Activity [7]: Active |
| CC(C)C(=O)N1C[C@@H]2CNC[C@@H](C2)C1 | 50.3 |  | 102 | 828 | 44.4 | 645 | > 5000 |  |  |  |
| O=C(c1ccc(-c2ccccc2)cc1)N1C[C@@H]2CNC[C@@H](C2)C1 | 39.9 |  |  | 1090 |  |  |  |  |  | Activity [14]: Active; Activity [7]: Active; Activity [15]: Active; Activity [16]: Active; Activity [17]: Active; Activity [18]: Active |
| O=c1c(-c2cccnc2)ccc2n1C[C@@H]1CNC[C@H]2C1 |  |  |  |  |  |  |  |  |  | Ki [3]: 1100 nM; Ki [4]: > 5000 nM; Ki [19]: 0.91 nM |
| O=C(C1CCCC1)N1C[C@@H]2CNC[C@@H](C2)C1 | 10.8 | inactive | 26.6 |  | 20.2 | 211 |  | Active |  | Activity [21]: inactive |
| CC(=O)N1C[C@@H]2CNC[C@@H](C2)C1 | 5.6 | Active | 18.7 | 664 | 20.2 | 3280 | 636 | Active |  | Activity [21]: inactive |
| C1NCC2CNCC1C2 | 600 | Active |  | > 1000 |  |  | > 1000 | Active | > 1000 | Activity [22]: Active; Activity [23]: Active; Activity [25]: Active; Activity [26]: Active |
| CCC(=O)N1C[C@@H]2CNC[C@@H](C2)C1 | 4.5 | Active | 12.2 | 329 | 10.4 | 795 | > 2000 | Active | > 1000 |  |
| CCCC(=O)N1C[C@@H]2CNC[C@@H](C2)C1 | 3.6 | Active | 8.1 | 266 | 2.9 | 230 | > 1000 | Active | > 5000 | Activity [21]: inactive; Activity [27]: Active |
| O=C1CCCC2[C@H]3CNC[C@H](C3)CN12 (stereo partly drawn) |  |  |  |  |  |  |  |  |  | Ki [1]: 19000 nM |
| O=C(c1ccco1)N1C[C@@H]2CNC[C@@H](C2)C1 | 21.4 |  | 31 | 2240 | 9.9 | 15000 |  |  | > 10000 |  |
